Assay outcomes from PubChem BioAssay.
GSIS activator – GLuc luminescence reporter in INS-1E cells, primary screen for activators of glucose-dependent secretion of insulin | activation, % at 16.6 µM | AID 743287, 2014 | 0.61% of 370,000 active | INS-1E GLuc reporter insulin secretion, 2-3 h;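 active means lowest replicate activation of at least 40%, so every replicate reaches that level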;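 further: 0% = median of neutral control wells and 100% = median of IBMX positive control wells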
Xi reactivation – activators of inactive X chromosome reactivation, primary screen, imaging, XiGFP fibroblasts, GFP high-content imaging, set 2. 0.055% of 360,000 active. XiGFP mouse fibroblasts, % GFP-positive cells imaging, 3 d; cells co-treated with 5-aza-dC sensitizer; scaled so ellipticine positive control = 100%. activation, % at 7.58 µM;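 active means mean normalized replicate activation at least 10% and every replicate at or above 10%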;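 further: 0% = median of on-plate neutral control wells and 100% = ellipticine 6 µM median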
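System: 68-5-11 XiGFP fibroblast line | Buffer or medium: DMEM containing 5-aza-dC | Compound: Single point | Times: Compounds 3 days, fix/stain 15 min at room temperature | Benchmarks: Positive control ellipticine, 6 µM final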
CaV13 FRET inh – Primary screen for inhibitors of IQ motif and Ca2+-dependent inactivation inhibitor domain binding in CACNA1D, Förster resonance energy transfer in living cells, …; HEK cells, CFP/YFP FRET ICDI-IQ, plate reader, 10 min; percent FRET-ratio fall versus neutral wells; inhibition, % at 12.3 µM; 0.098% of 340,000 active;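 active means mean replicate inhibition of at least 30% and at least 1% of replicates passing that level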;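 further: 0% = median of the neutral control wells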
GAA850 FXN act – FXN promoter activators, primary screen, cell-based, luciferase luminescence, HEK293 lucGAA850. HEK293 lucGAA850 FXN promoter luciferase reporter, 24 h; percent of 10 µM SAHA response. activation, % at 6 µM. 0.56% of 360,000 active;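 active means activation above the average of all compounds screened plus 3 SD, cutoff fixed separately per campaign, cut at about 7.5% in these data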;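 further: 0% = DMSO wells and 100% = 10 µM SAHA wells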
GAA30 counter – GAA30 FXN promoter activators, confirmation, counter-screen for GAA850 frataxin promoter activator project, cell-based, luminescence, HEK293, lucGAA30, triplicate | shares compounds with GAA850 FXN act | HEK293 lucGAA30 FXN promoter luciferase, 24 h; DMSO = 0%, 5 µM ipriflavone = 100% | activation, % at 6 µM | 66% of 1,900 active;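 active means mean activation above the mean of solvent-only control wells plus 3 SD, cut at about 22% in these data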;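 further: counterscreen of GAA850 promoter hits where activity marks nonselective or luminescence artifacts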
GAA850 confirm – FXN GAA850 promoter activators in reporter cells, confirmation, cell-based, luminescence, HEK293 lucGAA850, triplicate. shares compounds with GAA850 FXN act. HEK293 lucGAA850 FXN promoter luciferase reporter, 24 h; 100% = activation by SAHA. activation, % at 6 µM. 86% of 1,900 active. AID 588351, 2011;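 active means mean activation above a set limit taken from the primary screen, cut at about 8% in these data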;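 further: 0% = DMSO wells and 100% = 10 µM SAHA wells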
* hit, by the source's call; / = no result given; ! = not active in a repeat. Rows were chosen to be rich in hits. Some 1% of all compounds tested hit in one or more screens of this group.

SMILES	GSIS activator	Xi reactivation	CaV13 FRET inh	GAA850 FXN act	GAA30 counter	GAA850 confirm
CCOC(=O)C1=C(COCCN)NC(C)=C(C(=O)OC)C1c1ccccc1Cl (configuration not stated)	8	0	-5	19*!	-5	6
O=C(Nc1ccc(Cl)cc1)Nc1cccnc1	-10	/	-9	8.4*	63*	21*
Cc1ccc(Cl)cc1N1CCN(C(=O)C2CCN(c3nnc(-n4cccc4)s3)CC2)CC1	-7	0	-2	8.2*	2	3
C[C@@H]1CN([C@@H](C)CO)C(=O)c2cc(/C=C/c3ccccc3)cnc2O[C@H]1CN(C)C(=O)C1CCCCC1	-38	-1	/	/	/	/
C[C@@H]1CN([C@H](C)CO)C(=O)c2cc(N(C)C)ccc2O[C@@H](C)CCCCO[C@@H]1CN(C)C(=O)CCC(F)(F)F	-4	-1	/	/	/	/
